Key:
[1] = Cytotoxicity against human HuH7 cells after 72 hrs by Alamar Blue assay; assay type: cell-based; details: Huh-7 cells
[2] = system: Bovine viral diarrhea virus 1; experiment: Antiviral activity against BVDV1; assay type: functional, organism-based; details: Bovine viral diarrhea virus isolates and strains
[3] = system: Hepatitis C virus; experiment: Antiviral activity against HCV genotype 1b infected in human Huh7 cells assessed as inhibition of viral replication by FRET assay; assay type: functional, organism-based, Hepacivirus hominis; details: Huh-7
Summary of the method: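 Replicon potency values are the means of at least two experiments.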

Compound	CC50 at 72 h [1] [µM]	EC50 [2] [µM]	EC50 [3] [µM]
O=C(Nc1ccc(/C=C/c2ccc(NC(=O)[C@@H]3CCCN3C(=O)Cc3ccccc3)cc2)cc1)[C@@H]1CCCN1C(=O)Cc1ccccc1	> 10	> 10	–
C[C@@H](C(=O)N1CCC[C@H]1C(=O)Nc1ccc(/C=C/c2ccc(NC(=O)[C@@H]3CCCN3C(=O)[C@H](C)c3ccccc3)cc2)cc1)c1ccccc1	> 10	> 10	< 0.005
O=C(Nc1ccc(/C=C/c2ccc(NC(=O)[C@@H]3C4CC4CN3C(=O)OCc3ccccc3)cc2)cc1)[C@@H]1C2CC2CN1C(=O)OCc1ccccc1 (stereo partly specified)	> 10	> 10	0.089
O=C(Nc1ccc(/C=C/c2ccc(NC(=O)[C@@H]3CCCN3C(=O)Cc3ccccc3)cc2)cc1)[C@@H]1CCCN1	> 10	> 10	1.39
CC(=O)Nc1ccc(/C=C/c2ccc(NC(=O)[C@@H]3CCCN3C(=O)Cc3ccccc3)cc2)cc1	> 10	> 10	1.64
Nc1ccc(/C=C/c2ccc(NC(=O)[C@@H]3CCCN3C(=O)Cc3ccccc3)cc2)cc1	> 10	> 10	> 10
C[C@H](NC(=O)Cc1ccccc1)C(=O)Nc1ccc(/C=C/c2ccc(NC(=O)[C@@H]3CCCN3C(=O)Cc3ccccc3)cc2)cc1	> 10	> 10	0.00257
CC(=O)N[C@@H](C)C(=O)Nc1ccc(/C=C/c2ccc(NC(=O)[C@@H]3CCCN3C(=O)Cc3ccccc3)cc2)cc1	> 10	> 10	0.153
O=C(Cc1ccccc1)NCC(=O)Nc1ccc(/C=C/c2ccc(NC(=O)[C@@H]3CCCN3C(=O)Cc3ccccc3)cc2)cc1	> 10	> 10	0.768
C[C@H](NC(=O)OCc1ccccc1)C(=O)Nc1ccc(/C=C/c2ccc(NC(=O)[C@H](C)NC(=O)OCc3ccccc3)cc2)cc1	> 10	> 10	3.21
C[C@@H](C(=O)Nc1ccc(/C=C/c2ccc(NC(=O)[C@H](C)N(C)C(=O)OCc3ccccc3)cc2)cc1)N(C)C(=O)OCc1ccccc1	> 10	> 10	0.0731
O=C(Nc1ccc(/C=C/c2ccc(NC(=O)[C@@H]3CCN3C(=O)OCc3ccccc3)cc2)cc1)[C@@H]1CCN1C(=O)OCc1ccccc1	> 10	> 10	0.058
O=C(Nc1ccc(/C=C/c2ccc(NC(=O)[C@@H]3CCCCN3C(=O)OCc3ccccc3)cc2)cc1)[C@@H]1CCCCN1C(=O)OCc1ccccc1	> 10	> 10	0.0627
O=C(Nc1ccc(/C=C/c2ccc(NC(=O)[C@@H]3Cc4ccccc4N3C(=O)OCc3ccccc3)cc2)cc1)[C@@H]1Cc2ccccc2N1C(=O)OCc1ccccc1	> 10	> 10	0.0669
O=C(Nc1ccc(/C=C/c2ccc(NC(=O)[C@@H]3[C@H]4CCC[C@H]4CN3C(=O)OCc3ccccc3)cc2)cc1)[C@@H]1[C@H]2CCC[C@H]2CN1C(=O)OCc1ccccc1	> 10	> 10	0.12
O=C(Nc1ccc(/C=C/c2ccc(NC(=O)[C@@H]3COCN3C(=O)OCc3ccccc3)cc2)cc1)[C@@H]1COCN1C(=O)OCc1ccccc1	> 10	> 10	0.00614
O=C(Nc1ccc(/C=C/c2ccc(NC(=O)[C@@H]3C[C@H](O)CN3C(=O)OCc3ccccc3)cc2)cc1)[C@@H]1C[C@H](O)CN1C(=O)OCc1ccccc1	> 10	> 10	0.0115
CO[C@@H]1C[C@@H](C(=O)Nc2ccc(/C=C/c3ccc(NC(=O)[C@@H]4C[C@@H](OC)CN4C(=O)OCc4ccccc4)cc3)cc2)N(C(=O)OCc2ccccc2)C1	> 10	> 10	< 0.005
CCO[C@@H]1C[C@@H](C(=O)Nc2ccc(/C=C/c3ccc(NC(=O)[C@@H]4C[C@@H](OCC)CN4C(=O)OCc4ccccc4)cc3)cc2)N(C(=O)OCc2ccccc2)C1	> 10	> 10	0.038
CO[C@H]1C[C@@H](C(=O)Nc2ccc(/C=C/c3ccc(NC(=O)[C@@H]4C[C@H](OC)CN4C(=O)OCc4ccccc4)cc3)cc2)N(C(=O)OCc2ccccc2)C1	> 10	> 10	< 0.005

Compound	CC50 at 72 h [1] [µM]	EC50 [2] [µM]	EC50 [3] [µM]
CCO[C@H]1C[C@@H](C(=O)Nc2ccc(/C=C/c3ccc(NC(=O)[C@@H]4C[C@H](OCC)CN4C(=O)OCc4ccccc4)cc3)cc2)N(C(=O)OCc2ccccc2)C1	> 10	> 10	0.015
CC(C)(C)O[C@H]1C[C@@H](C(=O)Nc2ccc(/C=C/c3ccc(NC(=O)[C@@H]4C[C@H](OC(C)(C)C)CN4C(=O)OCc4ccccc4)cc3)cc2)N(C(=O)OCc2ccccc2)C1	> 10	> 10	0.35
CC(C)(C)NC(=O)O[C@@H]1C[C@@H](C(=O)Nc2ccc(/C=C/c3ccc(NC(=O)[C@@H]4C[C@@H](OC(=O)NC(C)(C)C)CN4C(=O)OCc4ccccc4)cc3)cc2)N(C(=O)OCc2ccccc2)C1	> 10	> 10	> 10
N[C@H]1C[C@@H](C(=O)Nc2ccc(/C=C/c3ccc(NC(=O)[C@@H]4C[C@H](N)CN4C(=O)OCc4ccccc4)cc3)cc2)N(C(=O)OCc2ccccc2)C1	> 10	> 10	1.29
CN(C)[C@H]1C[C@@H](C(=O)Nc2ccc(/C=C/c3ccc(NC(=O)[C@@H]4C[C@H](N(C)C)CN4C(=O)OCc4ccccc4)cc3)cc2)N(C(=O)OCc2ccccc2)C1	> 10	> 10	0.01
C[C@H](C(=O)N1CCC[C@H]1C(=O)Nc1ccc(/C=C/c2ccc(NC(=O)[C@@H]3CCCN3C(=O)[C@@H](C)c3ccccc3)cc2)cc1)c1ccccc1	> 10	> 10	0.005
O=C(Nc1ccc(/C=C/c2ccc(NC(=O)[C@@H]3CCCN3C(=O)c3ccccc3)cc2)cc1)[C@@H]1CCCN1C(=O)c1ccccc1	> 10	> 10	0.102
CC(=O)N1CCC[C@H]1C(=O)Nc1ccc(/C=C/c2ccc(NC(=O)[C@@H]3CCCN3C(C)=O)cc2)cc1	> 10	> 10	2.38
O=C(Nc1ccc(/C=C/c2ccc(NC(=O)[C@@H]3CCCN3C(=O)Cc3ccccn3)cc2)cc1)[C@@H]1CCCN1C(=O)Cc1ccccn1	> 10	> 10	0.00222
O=C(Nc1ccc(/C=C/c2ccc(NC(=O)[C@@H]3CCCN3C(=O)Cc3ccncc3)cc2)cc1)[C@@H]1CCCN1C(=O)Cc1ccncc1	> 10	> 10	0.172
O=C(Nc1ccc(/C=C/c2ccc(NC(=O)[C@@H]3CCCN3C(=O)Cc3cccs3)cc2)cc1)[C@@H]1CCCN1C(=O)Cc1cccs1	> 10	> 10	0.00128
Cn1cccc1CC(=O)N1CCC[C@H]1C(=O)Nc1ccc(/C=C/c2ccc(NC(=O)[C@@H]3CCCN3C(=O)Cc3cccn3C)cc2)cc1	> 10	> 10	0.0102
Cc1cc(CC(=O)N2CCC[C@H]2C(=O)Nc2ccc(/C=C/c3ccc(NC(=O)[C@@H]4CCCN4C(=O)Cc4cc(C)no4)cc3)cc2)on1	> 10	> 10	0.0762
Cn1cnc(CC(=O)N2CCC[C@H]2C(=O)Nc2ccc(/C=C/c3ccc(NC(=O)[C@@H]4CCCN4C(=O)Cc4cn(C)cn4)cc3)cc2)c1	> 10	> 10	0.0867
O=C(Nc1ccc(/C=C/c2ccc(NC(=O)[C@@H]3CCCN3C(=O)Cc3c[nH]cn3)cc2)cc1)[C@@H]1CCCN1C(=O)Cc1c[nH]cn1	> 10	> 10	1
Cc1nc2sccn2c1C(=O)N1CCC[C@H]1C(=O)Nc1ccc(/C=C/c2ccc(NC(=O)[C@@H]3CCCN3C(=O)c3c(C)nc4sccn34)cc2)cc1	> 10	> 10	0.0579
O=C(Nc1ccc(/C=C/c2ccc(NC(=O)[C@@H]3CCCN3C(=O)c3c[nH]c4ccccc34)cc2)cc1)[C@@H]1CCCN1C(=O)c1c[nH]c2ccccc12	> 10	> 10	0.111
Cn1cc(C(=O)N2CCC[C@H]2C(=O)Nc2ccc(/C=C/c3ccc(NC(=O)[C@@H]4CCCN4C(=O)c4cn(C)c5ccccc45)cc3)cc2)c2ccccc21	> 10	> 10	0.14
O=C(Nc1ccc(/C=C/c2ccc(NC(=O)[C@@H]3CCCN3C(=O)C3Cc4ccccc4O3)cc2)cc1)[C@@H]1CCCN1C(=O)C1Cc2ccccc2O1 (stereo partly specified)	> 10	> 10	0.011

Reference: ChEMBL document CHEMBL2146359, “HCV NS5A replication complex inhibitors. Part 2: investigation of stilbene prolinamides” (Bioorg Med Chem Lett, 2012)
